Data taken from ChEMBL document CHEMBL4339251, “Prenylated Bibenzyls from the Chinese Liverwort Radula constricta and Their Mitochondria-Derived Paraptotic Cytotoxic Activities” (J Nat Prod, 2019).
Calls of active or inactive are those of the source. The calls are words filed in the database; no cut-off is given here.

Tests used:
A549 [1] = experiment: Induction of mitochondria-derived paraptosis in human A549 cells assessed as reduction in intensity of mitochondria fluorescence up to 24 hrs by Mito-Tracker staining based fluorescence microscopy; assay type: functional, cell-based
Method in brief: (§1)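 Mitochondrial fluorescence. After treatment for the indicated times, cells were stained with Mito-Tracker Red (100 nM) and 10 000 cells per sample were analysed by flow cytometry. Cells with decreased red fluorescence were gated as "pale" cells.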

A549 [2] = experiment: Induction of mitochondria-derived paraptosis in human A549 cells assessed as induction of HMGB1 translocation from nucleus to cytoplasm at 10 uM incubated for 24 hrs by immunofluorescence staining; assay type: functional, cell-based
Method in brief: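 HMGB1 immunofluorescence. Cells were treated at 10 μM for 24 h, fixed in 4% paraformaldehyde for 30 min, permeabilised with 0.3% Triton X-100 for 15 min and blocked with 5% BSA for 30 min. Anti-HMGB1 was applied at 4 °C overnight and the secondary antibody at 37 °C for 1 h. Nuclei were counterstained with DAPI and cells imaged by confocal microscopy.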

NCI-H1299 [3] = experiment: Induction of apoptosis in human NCI-H1299 cells assessed as late apoptotic cells at 20 uM by annexinV-FITC and propidium iodide staining based flow cytometric analysis (reference value: 3.29%); assay type: functional
NCI-H1299 [4] = experiment: Induction of apoptosis in human NCI-H1299 cells assessed as late apoptotic cells at 10 uM by annexinV-FITC and propidium iodide staining based flow cytometric analysis (reference value: 3.29%); assay type: functional
A549 [5] = experiment: Induction of ROS generation in human A549 cells after 1 hr by DCFH-DA staining based flow cytometry relative to untreated control; assay type: functional
Method in brief: (§2)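 ROS by flow cytometry. Cells were exposed for the indicated times, then stained with DCFH-DA (10 μM). DCF mean fluorescence intensity was compared with untreated control. Mean ± SD, n = 3.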

NCI-H1299 [6] = experiment: Induction of mitochondria-derived paraptosis in human NCI-H1299 cells assessed as formation of fluorescent vacuoles after 3 hrs by Mito-Tracker staining based fluorescence microscopy; assay type: functional, cell-based
Method in brief: (§3)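 Live-cell imaging. Treated cells on coverslips were stained with Mito-Tracker Red (100 nM) at 37 °C for 30 min, washed three times with PBS and stained with Hoechst 33342 (10 μg/mL) for 15 min. Images were taken by confocal or fluorescence microscopy at the indicated times.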

A549 [7] = experiment: Induction of apoptosis in human A549 cells assessed as late apoptotic cells at 20 uM by annexinV-FITC and propidium iodide staining based flow cytometric analysis (reference value: 3.14%); assay type: functional
A549 [8] = experiment: Induction of apoptosis in human A549 cells assessed as early apoptotic cells at 10 uM by annexinV-FITC and propidium iodide staining based flow cytometric analysis (reference value: 1.47%); assay type: functional
U-251 = experiment: Cytotoxicity in human U251 cells assessed as reduction in cell viability incubated for 48 hrs by MTT assay; assay type: functional, cell-based; conditions: U-251, 48 h
Method in brief: (§4)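 MTT viability. U251 and NCI-H1299 were grown in DMEM, the other lines in RPMI 1640, each with 10% FBS, penicillin and streptomycin, at 37 °C in 5% CO2. Cells were seeded in 96-well plates overnight and exposed to a range of concentrations. MTT (5 mg/mL) was added for 4 h, formazan was dissolved in DMSO and absorbance read at 570 nm. Three independent experiments.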

NCI-H1299 [9] = experiment: Induction of apoptosis in human NCI-H1299 cells assessed as induction of PARP cleavage at 2.5 to 10 uM incubated for 24 hrs by Western blot analysis; assay type: functional, cell-based
Method in brief: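 Western blot. Cells were cultured overnight in six-well plates, then exposed to various concentrations for 24 h before immunoblotting.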

A549 [10] = experiment: Induction of apoptosis in human A549 cells assessed as necrotic cells at 20 uM by annexinV-FITC and propidium iodide staining based flow cytometric analysis (reference value: 1.44%); assay type: functional
A549 [11] = experiment: Induction of cytoplasmic vacuolization in human A549 cells; assay type: functional, cell-based
A549 [12] = experiment: Induction of apoptosis in human A549 cells assessed as late apoptotic cells at 10 uM by annexinV-FITC and propidium iodide staining based flow cytometric analysis (reference value: 3.14%); assay type: functional
A549 [13] = experiment: Cytotoxicity in human A549 cells assessed as reduction in cell viability incubated for 48 hrs by MTT assay; assay type: functional, cell-based; conditions: A549, 48 h; method in brief: as §4
NCI-H1299 [14] = experiment: Induction of apoptosis in human NCI-H1299 cells assessed as necrotic cells at 10 uM by annexinV-FITC and propidium iodide staining based flow cytometric analysis (reference value: 3.17%); assay type: functional
NCI-H1299 [15] = experiment: Induction of apoptosis in human NCI-H1299 cells assessed as early apoptotic cells at 10 uM by annexinV-FITC and propidium iodide staining based flow cytometric analysis (reference value: 1.26%); assay type: functional
NCI-H1299 [16] = experiment: Induction of mitochondria-derived paraptosis in human NCI-H1299 cells assessed as formation of fusion among swollen mitochondria after 6 to 24 hrs by Mito-Tracker staining based fluorescence microscopy; assay type: functional, cell-based; method in brief: as §3
NCI-H1299 [17] = experiment: Induction of mitochondria dysfunction in human NCI-H1299 cells assessed as mitochondrial membrane potential incubated for 1 hr by JC-1 dye based flow cytometry relative to 0 hrs control; assay type: functional
Method in brief: (§5)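 Membrane potential. After treatment for the indicated times, ΔΨm was measured by JC-1 (5 μg/mL) staining and flow cytometry, relative to the 0 h control. Mean ± SD, n = 3.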

NCI-H1299 [18] = experiment: Cytotoxicity in human NCI-H1299 cells assessed as reduction in cell viability incubated for 48 hrs by MTT assay; assay type: functional, cell-based; conditions: NCI-H1299, 48 h; method in brief: as §4
HT-29 = experiment: Cytotoxicity in human HT-29 cells assessed as reduction in cell viability incubated for 48 hrs by MTT assay; assay type: functional, cell-based; conditions: HT-29, 48 h; method in brief: as §4
MCF7 = experiment: Cytotoxicity in human MCF7 cells assessed as reduction in cell viability incubated for 48 hrs by MTT assay; assay type: functional, cell-based; conditions: MCF7, 48 h; method in brief: as §4
A549 [19] = experiment: Induction of ROS generation in human A549 cells by DCFH-DA staining based flow cytometry; assay type: functional, cell-based; conditions: TDE = time-dependent effect; method in brief: as §2
A549 [20] = experiment: Induction of mitochondria-derived paraptosis in human A549 cells assessed as formation of fusion among swollen mitochondria after 6 to 24 hrs by Mito-Tracker staining based fluorescence microscopy; assay type: functional, cell-based; method in brief: as §3
A549 [21] = experiment: Induction of mitochondria dysfunction in human A549 cells assessed as mitochondrial membrane potential incubated for 1 hr by JC-1 dye based flow cytometry relative to 0 hrs control; assay type: functional; method in brief: as §5
SW-620 = experiment: Cytotoxicity in human SW620 cells assessed as reduction in cell viability incubated for 48 hrs by MTT assay; assay type: functional, cell-based; conditions: SW-620, 48 h; method in brief: as §4
NCI-H1299 [22] = experiment: Induction of mitochondria-derived paraptosis in human NCI-H1299 cells assessed as reduction in intensity of mitochondria fluorescence up to 24 hrs by Mito-Tracker staining based fluorescence microscopy; assay type: functional, cell-based; method in brief: as §1
KB = experiment: Cytotoxicity in human KB cells assessed as reduction in cell viability incubated for 48 hrs by MTT assay; assay type: functional, cell-based; method in brief: as §4
NCI-H1299 [23] = experiment: Induction of apoptosis in human NCI-H1299 cells assessed as necrotic cells at 20 uM by annexinV-FITC and propidium iodide staining based flow cytometric analysis (reference value: 3.17%); assay type: functional
NCI-H1299 [24] = experiment: Induction of ROS generation in human NCI-H1299 cells by DCFH-DA staining based flow cytometry; assay type: functional, cell-based; conditions: TDE = time-dependent effect; method in brief: as §2

## COC(=O)c1c(CCc2ccccc2)cc(O)c(CC=C(C)C)c1O
A549 [1]
  Activity: Active
A549 [2]
  Activity: Active
NCI-H1299 [3]
  Activity: 2.95%
NCI-H1299 [4]
  Activity: 3.36%
A549 [5]
  fold change (FC): 20
NCI-H1299 [6]
  Activity: Active
A549 [7]
  Activity: 4.14%
A549 [8]
  Activity: 0.75%
U-251
  IC50: 9 µM
NCI-H1299 [9]
  Activity: inactive
A549 [10]
  Activity: 1.73%
A549 [11]
  Activity: Active
A549 [12]
  Activity: 3.39%
A549 [13]
  IC50: 6 µM
NCI-H1299 [14]
  Activity: 3.75%
NCI-H1299 [15]
  Activity: 0.57%
NCI-H1299 [16]
  Activity: Active
NCI-H1299 [17]
  Activity: 25%
NCI-H1299 [18]
  IC50: 5.1 µM
HT-29
  IC50: 5 µM
MCF7
  IC50: 10.2 µM
A549 [19]
  Activity: Tde
A549 [20]
  Activity: Active
A549 [21]
  Activity: 50%
SW-620
  IC50: 6.3 µM
NCI-H1299 [22]
  Activity: Active
KB
  IC50: 6.7 µM
NCI-H1299 [23]
  Activity: 3.49%
NCI-H1299 [24]
  Activity: Tde
